Experimental findings from ChEMBL document CHEMBL1142383, “Discovery of potent cholecystokinin-2 receptor antagonists: elucidation of key pharmacophore elements by X-ray crystallographic and NMR conformational analysis” (Bioorg Med Chem, 2008) are described below.

Series [1] has as its target T1, Cholecystokinin receptor type A (Homo sapiens, UniProt P32238).
T1 sequence (P32238 whole entry): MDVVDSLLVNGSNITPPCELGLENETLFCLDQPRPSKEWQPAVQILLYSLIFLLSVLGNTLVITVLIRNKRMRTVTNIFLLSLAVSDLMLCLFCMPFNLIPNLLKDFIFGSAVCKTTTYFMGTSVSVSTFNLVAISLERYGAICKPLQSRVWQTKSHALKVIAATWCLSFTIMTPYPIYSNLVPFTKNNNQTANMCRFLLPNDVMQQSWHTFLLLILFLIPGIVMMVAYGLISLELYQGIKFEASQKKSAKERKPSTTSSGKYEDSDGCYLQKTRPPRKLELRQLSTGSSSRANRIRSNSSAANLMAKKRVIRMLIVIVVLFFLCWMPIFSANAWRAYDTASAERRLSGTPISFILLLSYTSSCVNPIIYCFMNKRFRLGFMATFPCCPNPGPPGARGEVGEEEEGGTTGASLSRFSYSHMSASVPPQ
Kind of series: Displacement of [125I]CCK8S from human CCK1R.

The nature of series [2]: Metabolic stability in human liver microsome assessed as compound remaining after 30 mins. Type of series: ADME. Particulars: liver microsomes, read-out: Stability. An outline of the steps:
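Incubation for 30 min with pooled human liver microsome preparations (n = 20). Stability is expressed as percent of parent remaining.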
In general terms: Microsomes from liver hold many membrane-bound enzymes, among them those of drug oxidation.

The nature of series [3]: Bioavailability in rat at 2 umol/kg, po. Type of series: ADME, organism-based. The note with it: in vivo. An outline of the steps: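 Rat oral dosing at […]. Bioavailability is reported as relative fraction absorbed (%F) from the po dose.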
Series [4] is described as follows: Half life in rat at 2 umol/kg, iv. The note with it: in vivo. Type of series: ADME, organism-based. The method, boiled down:
(§1)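 Rat pharmacokinetics after an intravenous dose of […]. Clearance and half-life were derived from the iv dosing.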

The nature of series [5]: Clearance in rat at 2 umol/kg, iv. Type of series: ADME, organism-based. The note with it: in vivo. An outline of the steps:
as §1

For series [6], the target named is T2, Gastrin/cholecystokinin type B receptor (Homo sapiens, UniProt P32239).
T2 sequence (P32239 whole entry): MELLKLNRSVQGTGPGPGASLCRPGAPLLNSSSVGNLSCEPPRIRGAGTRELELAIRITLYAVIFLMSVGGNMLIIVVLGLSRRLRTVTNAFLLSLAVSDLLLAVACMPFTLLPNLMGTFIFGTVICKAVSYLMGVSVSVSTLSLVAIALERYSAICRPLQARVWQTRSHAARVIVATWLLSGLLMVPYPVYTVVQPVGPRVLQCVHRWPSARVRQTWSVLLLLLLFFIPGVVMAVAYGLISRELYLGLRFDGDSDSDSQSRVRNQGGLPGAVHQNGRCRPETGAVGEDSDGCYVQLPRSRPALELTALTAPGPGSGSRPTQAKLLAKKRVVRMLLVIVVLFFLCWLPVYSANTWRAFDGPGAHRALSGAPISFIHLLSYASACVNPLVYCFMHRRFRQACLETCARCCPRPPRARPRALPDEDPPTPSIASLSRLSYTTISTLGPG
Description: Displacement of [125I]CCK8S from human CCK2R. An outline of the steps: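 Radioligand competition binding at human CCK-2R against [125I]-CCK-8S. The pIC50 is the concentration displacing 50% of tracer binding, converted to pKi by the Cheng–Prusoff method.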

Molecules are shown by their SMILES.

The term Ki denotes the dissociation constant of the complex between target and ligand, obtained from inhibition or displacement. Higher therefore signals lower affinity. In general, bioavailability refers to dose-corrected exposure relative to a reference, in per cent. Broadly, the half-life is the time in which the quantity being followed falls by half. Low readings indicate fast loss, high ones slow loss. The clearance is a measure of how efficiently the substance is removed, as volume per time. The low end stands for inefficient removal, the high end for efficient removal.

The molecule `O=C(c1ccc(Br)cc1NS(=O)(=O)c1cccc2nccnc12)N1CCCCC1` showed a Ki in series [1] greater than 10 µM. Also, the remaining at 0.5 h in series [2] is 21%. The same molecule had a bioavailability in series [3] of 50%. For the same molecule, in series [4], the half-life is 20.4 min. This molecule gave a clearance in series [5] of 13.8 mL/min/kg.

Regarding `Cn1nc2cccc(S(=O)(=O)Nc3cc(Br)ccc3C(=O)N3CCCCC3)c2n1`, the Ki in series [1] was greater than 10 µM; in series [6], 0.794 µM.

As for `Cc1nc2cccc(S(=O)(=O)Nc3cc(Br)ccc3C(=O)N3CCCCC3)c2s1`, the figures for the Ki in series [1] and in series [6] were greater than 10 µM and 5.01 µM, respectively.

With `Cn1nnc2c(S(=O)(=O)Nc3cc(Br)ccc3C(=O)N3CCCCC3)cccc21`, the figures for the Ki in series [1] and in series [6] were greater than 10 µM and 2 µM, respectively.

For `O=C(c1ccc(Br)cc1NS(=O)(=O)c1cccc2[nH]cnc12)N1CCCCC1`, the Ki in series [1] is greater than 10 µM; in series [6], 1.58 µM.

As for `O=C(c1ccc(Br)cc1NS(=O)(=O)c1cccc2ncsc12)N1CCCCC1`, the Ki was greater than 10 µM in series [1] and 0.794 µM in series [6].

`O=C(NCc1ccc(Cl)cc1)c1ccc(Br)cc1NS(=O)(=O)c1cccc2nsnc12`: the Ki in series [1] was greater than 10 µM; in series [6], 0.501 µM.

Take `O=C(c1ccc(Br)cc1NS(=O)(=O)c1ccc2ncsc2c1)N1CCCCC1`: the results for the Ki in series [1] and in series [6] were greater than 10 µM and 3.16 µM, respectively.

In the case of `O=C(c1ccc(Br)cc1NS(=O)(=O)c1cccc2scnc12)N1CCCCC1`, the Ki is greater than 10 µM in series [1] and 0.0794 µM in series [6].

As to `Cn1nc2ccc(S(=O)(=O)Nc3cc(Br)ccc3C(=O)N3CCCCC3)cc2n1`, the inhibition constant (Ki) in series [1] and in series [6] was greater than 10 µM each time.
